In the M2OR odorant receptor database:
Numbering of substitutions follows the chain as printed.

Columns and labels:
Settings in all cases: stereoisomer not certain
OR2A1 T73A R74C S168C = system: T1, OR2A1 T73A R74C S168C
T1 sequence (whole entry): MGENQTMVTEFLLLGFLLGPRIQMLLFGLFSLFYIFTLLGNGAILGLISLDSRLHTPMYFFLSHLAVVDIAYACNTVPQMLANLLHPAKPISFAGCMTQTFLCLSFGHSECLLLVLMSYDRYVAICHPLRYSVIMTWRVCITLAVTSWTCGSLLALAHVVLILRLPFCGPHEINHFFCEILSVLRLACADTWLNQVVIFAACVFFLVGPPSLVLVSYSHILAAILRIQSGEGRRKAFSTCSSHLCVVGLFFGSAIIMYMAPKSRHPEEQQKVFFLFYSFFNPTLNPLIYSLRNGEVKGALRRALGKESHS
In short: (§1)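 Values were gathered from published papers (main text and supplementary material), with extra details requested from the original authors when needed, and checked for typos and inconsistencies. Each receptor–molecule pair is called responsive (active) if the original authors judged the measured signal statistically different from baseline, and non-responsive (inactive) otherwise. Assay methods varied by source, often transient mammalian cell-line luciferase assays. Recorded details include cell line, G-protein, co-transfected protein and tags.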

OR2A12 (Homo sapiens) = target: T2, OR2A12 (Homo sapiens) (UniProt Q8NGT7)
T2 sequence (whole entry): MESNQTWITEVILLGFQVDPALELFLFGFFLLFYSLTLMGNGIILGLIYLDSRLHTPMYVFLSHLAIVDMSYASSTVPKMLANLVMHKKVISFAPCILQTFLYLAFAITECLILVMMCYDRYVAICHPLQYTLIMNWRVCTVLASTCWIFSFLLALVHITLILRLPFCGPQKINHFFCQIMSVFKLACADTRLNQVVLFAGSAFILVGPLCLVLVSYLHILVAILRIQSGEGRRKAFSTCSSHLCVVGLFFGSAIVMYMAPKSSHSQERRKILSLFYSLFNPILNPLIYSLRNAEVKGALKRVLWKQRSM
In short: as §1

OR2A14 (Homo sapiens) = target: T3, OR2A14 (Homo sapiens) (UniProt Q96R47)
T3 sequence (whole entry): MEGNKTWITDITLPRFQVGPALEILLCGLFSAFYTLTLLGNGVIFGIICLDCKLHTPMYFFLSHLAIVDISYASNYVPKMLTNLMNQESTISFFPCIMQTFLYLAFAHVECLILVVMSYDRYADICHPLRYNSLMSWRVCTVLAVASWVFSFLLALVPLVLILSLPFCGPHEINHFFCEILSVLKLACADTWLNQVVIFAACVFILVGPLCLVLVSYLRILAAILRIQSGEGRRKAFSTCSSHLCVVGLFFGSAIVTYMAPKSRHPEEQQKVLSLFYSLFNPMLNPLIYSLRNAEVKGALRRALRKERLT
In short: as §1

OR2A2 (Homo sapiens) = target: T4, OR2A2 (Homo sapiens) (UniProt Q6IF42)
T4 sequence (whole entry): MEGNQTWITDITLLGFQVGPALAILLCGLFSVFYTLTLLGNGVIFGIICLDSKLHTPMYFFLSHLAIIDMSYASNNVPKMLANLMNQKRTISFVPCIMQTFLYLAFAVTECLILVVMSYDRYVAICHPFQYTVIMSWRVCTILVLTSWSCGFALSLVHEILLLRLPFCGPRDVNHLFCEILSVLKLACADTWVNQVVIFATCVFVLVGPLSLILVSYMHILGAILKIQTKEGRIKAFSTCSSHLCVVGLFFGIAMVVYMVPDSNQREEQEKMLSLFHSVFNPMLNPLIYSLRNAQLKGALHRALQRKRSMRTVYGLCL
In short: as §1

OR2A25 (Homo sapiens) = target: T5, OR2A25 (Homo sapiens) (UniProt A4D2G3)
T5 sequence (whole entry): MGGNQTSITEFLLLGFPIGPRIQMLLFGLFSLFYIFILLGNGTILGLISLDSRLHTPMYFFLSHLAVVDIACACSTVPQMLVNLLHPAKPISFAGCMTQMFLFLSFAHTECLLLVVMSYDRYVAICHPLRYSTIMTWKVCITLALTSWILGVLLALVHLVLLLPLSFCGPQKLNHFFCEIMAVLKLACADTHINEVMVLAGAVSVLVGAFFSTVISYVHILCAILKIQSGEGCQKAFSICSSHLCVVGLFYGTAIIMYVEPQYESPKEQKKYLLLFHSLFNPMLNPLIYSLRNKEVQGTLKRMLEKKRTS
In short: as §1

OR2A2 = system: T6, OR2A2
T6 sequence (whole entry): T4 sequence (whole entry) with F280L
In short: as §1

OR2A4 (Homo sapiens) = target: T7, OR2A4 (Homo sapiens) (UniProt O95047)
T7 sequence (whole entry): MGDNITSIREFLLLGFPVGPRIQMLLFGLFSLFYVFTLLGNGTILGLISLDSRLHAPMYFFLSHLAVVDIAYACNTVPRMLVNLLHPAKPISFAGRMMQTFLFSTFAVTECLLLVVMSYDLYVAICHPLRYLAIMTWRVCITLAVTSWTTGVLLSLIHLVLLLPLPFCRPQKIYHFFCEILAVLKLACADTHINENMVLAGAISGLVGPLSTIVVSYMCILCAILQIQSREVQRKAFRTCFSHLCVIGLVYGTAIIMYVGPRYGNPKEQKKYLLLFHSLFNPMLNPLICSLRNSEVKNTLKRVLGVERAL
In short: as §1

OR2A5 (Homo sapiens) = target: T8, OR2A5 (Homo sapiens) (UniProt Q96R48)
T8 sequence (whole entry): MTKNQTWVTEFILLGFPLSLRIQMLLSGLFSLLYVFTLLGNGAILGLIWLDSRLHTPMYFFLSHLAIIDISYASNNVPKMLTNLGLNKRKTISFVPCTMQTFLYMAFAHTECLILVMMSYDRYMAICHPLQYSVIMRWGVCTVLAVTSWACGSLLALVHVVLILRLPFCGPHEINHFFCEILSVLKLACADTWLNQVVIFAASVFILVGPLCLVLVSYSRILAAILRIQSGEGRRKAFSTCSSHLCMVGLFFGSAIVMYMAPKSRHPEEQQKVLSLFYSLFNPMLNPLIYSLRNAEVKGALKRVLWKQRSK
In short: as §1

OR2A5 I126V A202S A255T = system: T9, OR2A5 I126V A202S A255T
T9 sequence (whole entry): T8 sequence (whole entry) with I126V, A202S, A255T
In short: as §1

OR2A7 (Homo sapiens) = target: T10, OR2A7 (Homo sapiens) (UniProt Q96R45)
T10 sequence (whole entry): T7 sequence (whole entry) with R9T, R238C, V250F
In short: as §1

OR2A7 = system: T11, OR2A7
T11 sequence (whole entry): T7 sequence (whole entry) with R238C, V250F
In short: as §1

OR2AE1 (Homo sapiens) = target: T12, OR2AE1 (Homo sapiens) (UniProt Q8NHA4)
T12 sequence (whole entry): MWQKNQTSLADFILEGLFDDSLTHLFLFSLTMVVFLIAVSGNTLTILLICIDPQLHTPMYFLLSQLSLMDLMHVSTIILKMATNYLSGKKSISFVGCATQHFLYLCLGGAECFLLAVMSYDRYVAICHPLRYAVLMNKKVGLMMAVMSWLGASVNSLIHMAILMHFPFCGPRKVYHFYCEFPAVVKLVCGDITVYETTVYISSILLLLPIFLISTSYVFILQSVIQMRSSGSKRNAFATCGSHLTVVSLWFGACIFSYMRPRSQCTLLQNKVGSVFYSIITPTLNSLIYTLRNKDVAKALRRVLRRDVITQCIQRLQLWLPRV
In short: as §1

OR2AG1 (Homo sapiens) = target: T13, OR2AG1 (Homo sapiens) (UniProt Q9H205)
T13 sequence (whole entry): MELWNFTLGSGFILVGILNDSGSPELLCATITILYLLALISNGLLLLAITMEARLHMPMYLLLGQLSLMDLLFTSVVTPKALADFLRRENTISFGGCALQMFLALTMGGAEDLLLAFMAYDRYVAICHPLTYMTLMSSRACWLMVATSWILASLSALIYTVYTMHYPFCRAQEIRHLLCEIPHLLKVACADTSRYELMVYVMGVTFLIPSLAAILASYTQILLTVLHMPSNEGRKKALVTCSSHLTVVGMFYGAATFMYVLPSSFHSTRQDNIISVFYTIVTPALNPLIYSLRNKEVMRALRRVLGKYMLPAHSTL
In short: as §1

OR2AG2 (Homo sapiens) = target: T14, OR2AG2 (Homo sapiens) (UniProt A6NM03)
T14 sequence (whole entry): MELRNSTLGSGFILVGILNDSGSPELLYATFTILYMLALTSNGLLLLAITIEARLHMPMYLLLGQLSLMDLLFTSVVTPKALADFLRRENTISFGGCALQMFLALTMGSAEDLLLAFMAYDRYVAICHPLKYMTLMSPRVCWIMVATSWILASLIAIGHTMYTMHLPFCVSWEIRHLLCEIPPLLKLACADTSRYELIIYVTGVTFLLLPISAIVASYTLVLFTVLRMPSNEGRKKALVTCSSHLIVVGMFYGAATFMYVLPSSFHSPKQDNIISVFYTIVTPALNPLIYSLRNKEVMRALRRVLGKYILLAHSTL
In short: as §1

OR2AK2 (Homo sapiens) = target: T15, OR2AK2 (Homo sapiens) (UniProt Q8NG84)
T15 sequence (whole entry): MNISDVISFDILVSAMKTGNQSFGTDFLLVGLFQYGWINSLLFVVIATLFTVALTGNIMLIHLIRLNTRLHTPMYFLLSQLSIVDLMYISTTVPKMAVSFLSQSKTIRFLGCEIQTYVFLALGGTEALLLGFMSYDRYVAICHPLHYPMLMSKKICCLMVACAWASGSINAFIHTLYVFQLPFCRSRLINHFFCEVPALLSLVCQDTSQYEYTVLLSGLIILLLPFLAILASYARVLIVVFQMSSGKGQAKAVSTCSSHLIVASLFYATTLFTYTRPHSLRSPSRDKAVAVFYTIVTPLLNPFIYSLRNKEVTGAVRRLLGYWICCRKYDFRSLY
In short: as §1

OR2AP1 (Homo sapiens) = target: T16, OR2AP1 (Homo sapiens) (UniProt Q8NGE2)
T16 sequence (whole entry): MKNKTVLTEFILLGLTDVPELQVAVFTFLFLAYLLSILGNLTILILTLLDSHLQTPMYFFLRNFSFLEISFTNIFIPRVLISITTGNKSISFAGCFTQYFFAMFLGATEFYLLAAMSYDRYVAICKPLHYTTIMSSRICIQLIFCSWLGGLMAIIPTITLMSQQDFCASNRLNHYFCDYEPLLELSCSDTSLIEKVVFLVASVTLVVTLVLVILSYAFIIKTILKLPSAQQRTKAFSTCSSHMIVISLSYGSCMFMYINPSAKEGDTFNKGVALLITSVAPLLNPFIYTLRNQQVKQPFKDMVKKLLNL
In short: as §1

OR2AT4 (Homo sapiens) = target: T17, OR2AT4 (Homo sapiens) (UniProt A6NND4)
T17 sequence (whole entry): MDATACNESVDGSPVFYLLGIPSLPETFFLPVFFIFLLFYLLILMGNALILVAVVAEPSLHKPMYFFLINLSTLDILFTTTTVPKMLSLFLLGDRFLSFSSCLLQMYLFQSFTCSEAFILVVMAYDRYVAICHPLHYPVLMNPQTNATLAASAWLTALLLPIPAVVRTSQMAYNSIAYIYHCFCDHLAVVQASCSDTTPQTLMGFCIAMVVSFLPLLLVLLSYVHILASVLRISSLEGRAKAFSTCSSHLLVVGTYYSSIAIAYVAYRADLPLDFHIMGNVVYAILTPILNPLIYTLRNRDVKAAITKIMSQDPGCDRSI
In short: as §1

OR2B11 (Homo sapiens) = target: T18, OR2B11 (Homo sapiens) (UniProt Q5JQS5)
T18 sequence (whole entry): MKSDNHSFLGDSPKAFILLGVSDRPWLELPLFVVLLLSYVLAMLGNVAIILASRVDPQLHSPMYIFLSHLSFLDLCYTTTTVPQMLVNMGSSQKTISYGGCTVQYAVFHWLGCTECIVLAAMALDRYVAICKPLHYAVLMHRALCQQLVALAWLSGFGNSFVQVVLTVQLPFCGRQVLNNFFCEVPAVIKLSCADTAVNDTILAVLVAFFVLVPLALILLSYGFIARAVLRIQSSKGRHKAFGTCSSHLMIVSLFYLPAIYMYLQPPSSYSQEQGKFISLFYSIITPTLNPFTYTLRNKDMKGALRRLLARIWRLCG
In short: as §1

OR2B2 (Homo sapiens) = target: T19, OR2B2 (Homo sapiens) (UniProt Q9GZK3)
T19 sequence (whole entry): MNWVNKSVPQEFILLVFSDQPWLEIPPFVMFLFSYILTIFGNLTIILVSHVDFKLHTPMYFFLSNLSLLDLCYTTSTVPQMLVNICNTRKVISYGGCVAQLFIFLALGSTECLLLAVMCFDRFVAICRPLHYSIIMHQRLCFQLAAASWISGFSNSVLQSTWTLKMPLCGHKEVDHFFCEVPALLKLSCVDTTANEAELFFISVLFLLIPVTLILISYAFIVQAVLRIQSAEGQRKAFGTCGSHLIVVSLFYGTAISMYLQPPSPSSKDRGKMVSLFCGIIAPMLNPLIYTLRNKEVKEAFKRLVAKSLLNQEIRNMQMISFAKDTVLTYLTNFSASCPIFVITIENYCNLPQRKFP
In short: as §1

Measured: odorant receptor agonist call

CC1=NC(C)C(C)S1 (centres undefined)
inactive: OR2A1 T73A R74C S168C | OR2A12 (Homo sapiens) | OR2A14 (Homo sapiens) | OR2A2 (Homo sapiens) | OR2A25 (Homo sapiens) | OR2A2 | OR2A4 (Homo sapiens) | OR2A5 (Homo sapiens) | OR2A5 I126V A202S A255T | OR2A7 (Homo sapiens) | OR2A7 | OR2AE1 (Homo sapiens) | OR2AG1 (Homo sapiens) | OR2AG2 (Homo sapiens) | OR2AK2 (Homo sapiens) | OR2AP1 (Homo sapiens) | OR2AT4 (Homo sapiens) | OR2B11 (Homo sapiens) | OR2B2 (Homo sapiens)

CCCCCCCCCCCCCCCC(=O)OCC
inactive: OR2A7 (Homo sapiens)

CCC1OC(C)=C(O)C1=O (centres undefined)
inactive: OR2A1 T73A R74C S168C | OR2A12 (Homo sapiens) | OR2A14 (Homo sapiens) | OR2A2 (Homo sapiens) | OR2A25 (Homo sapiens) | OR2A2 | OR2A4 (Homo sapiens) | OR2A5 (Homo sapiens) | OR2A5 I126V A202S A255T | OR2A7 (Homo sapiens) | OR2A7 | OR2AE1 (Homo sapiens) | OR2AG1 (Homo sapiens) | OR2AG2 (Homo sapiens) | OR2AK2 (Homo sapiens) | OR2AP1 (Homo sapiens) | OR2AT4 (Homo sapiens) | OR2B11 (Homo sapiens) | OR2B2 (Homo sapiens)
